Results gathered from unrelated publications.
Lines come from different studies, so protocols differ.
Target: Interleukin-1 receptor-associated kinase 1 (IRAK1, Homo sapiens, UniProt P51617)

Structure (SMILES) | observed | technique | concentration | remaining binding [%]
CCS(=O)(=O)c1cc2cc(C[C@](O)(CC(C)(C)c3ccc(F)cc3C(N)=O)C(F)(F)F)[nH]c2cn1 | cell-free assay | competition with immobilised ligand | 1 µM | 99
CN(C)c1nccc(-c2cnn3ncccc23)n1 | binding | – | 1 µM | 71
O=C(c1ccc(Nc2nccc(-c3cc4ccccc4s3)n2)cc1)N1CCC(N2CCCC2)CC1 | binding | competition with immobilised ligand | 1 µM | 3.2
N#CC1(c2ccccn2)CCN(Cc2cc(C(=O)N3CCCC3)c(=O)n3ccccc23)CC1 | cell-free assay | competition with immobilised ligand | 1 µM | 100
CCN1CCN(Cc2ccc(C(=O)Nc3ccc(C)c(Oc4ccc5c(c4)CC(=O)N5)c3)cc2C(F)(F)F)CC1 | binding | competition with immobilised ligand | 1 µM | 100
COc1cnc(Nc2cccc(S(N)(=O)=O)c2)nc1N1CCN(c2ccccc2)CC1 | binding | competition with immobilised ligand | 1 µM | 68
O=C(c1ccc(Nc2ncc(Cl)c(-c3ccc(Cl)s3)n2)cc1)N1CCC(N2CCCC2)CC1 | binding | competition with immobilised ligand | 1 µM | 0.05
CN(c1ccnc(CNc2nc(Nc3ccc4c(c3)CC(=O)N4)ncc2C(F)(F)F)n1)S(C)(=O)=O | cell-free assay | competition with immobilised ligand | 1 µM | 13
O=C(Nc1c[nH]nc1C(=O)NC1CCNCC1)c1cc(F)cc(F)c1 | binding | competition with immobilised ligand | 1 µM | 95
C[C@H](c1cccc(C#N)c1)n1cc(Cl)cc(C(N)=O)c1=N | cell-free assay | competition with immobilised ligand | 1 µM | 71
CNC(=O)[C@@H]1CC[C@@H](n2c(-c3ccc4cnccc4c3)nc3ccc(C(=O)NCc4cccc(C(N)=O)c4)cc32)C1 | binding | competition with immobilised ligand | 1 µM | 100
CN(CCCC(F)(F)F)c1nccc(-c2cnn3ncccc23)n1 | binding | – | 1 µM | 100
Cc1nccc(COC(=O)N2C[C@@H]3[C@@H](CNC(=O)c4ccc5[nH]nnc5c4)[C@@H]3C2)n1 | cell-free assay | competition with immobilised ligand | 1 µM | 81
C[C@@H]1CCN(c2nccc(-c3cnn4ncccc34)n2)C1 | binding | – | 1 µM | 98
C[C@@]1(Cc2ccc(C#N)cc2)C(=O)N(c2cc(Cl)cc(Cl)c2)c2ncc(C(=O)NC3(c4nc(C5CCC5)no4)CC3)n21 | cell-free assay | competition with immobilised ligand | 1 µM | 100
CC1CCCN1c1nccc(-c2cnn3ncccc23)n1 (stereo not drawn) | binding | – | 1 µM | 85
O=C(NCCCN1CCOCC1)c1ccc(Nc2nccc(-c3cc4ccccc4s3)n2)cc1 | binding | competition with immobilised ligand | 1 µM | 3.3
N[C@H]1CCN(c2nccc(-c3cnn4ncccc34)n2)C1 | binding | – | 1 µM | 90
C=CC(=O)N1CCC(C(=O)NCC(=O)N2CCN(c3nc(-c4cnc(N)nc4C(F)F)nc(N4CCOCC4)n3)CC2)CC1 | binding | competition with immobilised ligand | 1 µM | 100
CN(c1nccc(-c2cnn3ncccc23)n1)C1CC1 | binding | – | 1 µM | 100
C[C@@H](c1ccc(-n2cnc3c(N)ncnc32)cc1)N1CCc2nn(C)c(Cc3ccccc3)c2C1=O | binding | competition with immobilised ligand | 0.1 µM | 69
